Source: PubChem BioAssay (The Scripps Research Institute Molecular Screening Center)
M1 PAM: human M1 muscarinic receptor positive allosteric modulators, primary screen, CHO-K1 cells, Fluo-8 calcium fluorescence, 1536-well | Muscarinic acetylcholine receptor M1 (Homo sapiens), P11229 | CHO-K1 hM1, ACh EC20; 0% = ACh EC20, 100% = maximal ACh | activation, % at 3 µM | hit rate 0.088% among 360,000; in the data active = activation above about 19%, passing the limit was not always enough
CHRM1 agonist: human M1 muscarinic receptor agonists, primary screen, Fluo-8 calcium fluorescence, CHO-K1 cells, HTS; Muscarinic acetylcholine receptor M1 (Homo sapiens), P11229; CHO-K1 hM1, agonist mode; 0% DMSO, 100% acetylcholine EC100; activation, % at 3 µM; hit rate 0.33% among 360,000;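 active = activation above the run's mean compound activation plus 3 SD, cut at about 16% in these data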;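 also: peak over basal fluorescence ratio within a 140 s kinetic read after compound addition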
CHRM1 antagonist: human M1 muscarinic receptor antagonists, primary screen, CHO-K1 cells, Fluo-8 calcium fluorescence, 1536-well | CHO-K1 hM1, ACh EC80 antagonist | AID 588852, 2011 | hit rate 1.3% among 360,000 | inhibition, % at 3 µM | Muscarinic acetylcholine receptor M1 (Homo sapiens), P11229;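 active = percent inhibition above its own plate's cutoff, namely the mean of that plate's compound wells plus 3 SD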;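 also: peak over basal fluorescence ratio during 140 s after agonist addition; 0% = ACh EC80 plus DMSO and 100% = DMSO alone without agonist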
TAAR1 agonist: human TAAR1 agonists, primary screen, Fluo-8 calcium fluorescence, CHO RD-HGA16 cells. Trace amine-associated receptor 1 (Homo sapiens), Q96RJ0. vehicle wells 0%, saturating PEA agonist 100%. activation, % at 3 µM. hit rate 0.99% among 360,000. AID 624467, 2012;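 active = activation above the mean activation of all test compounds in the run plus 3 SD, cut at about 38% in these data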
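Test system: RD-HGA16 (CHO) cells co-expressing Gα16 and hTAAR1 | Doses: Single dose, 3 µM | Schedule: 17-24 h seeding, 75 min 37 °C dye, 30 min RT | Evaluation: % activation from peak over basal fluorescence ratio, DMSO-to-PEA scaled | Technique: Kinetic Fluo-8 calcium fluorescence | Benchmarks: Low control DMSO, high control PEA (EC100)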
m5-HT2A agonist: mouse Htr2a agonists via beta-arrestin recruitment, primary screen, cell-based, luminescence | CHO-K1 mHTR2A beta-arrestin complementation; percent of 30 µM serotonin response | activation, % at 7.6 µM | hit rate 0.66% among 360,000;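 active = activation above a run cutoff, the mean activation of all tested compounds plus 3 SD, cut at about 14% in these data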;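 also: 0% = plate median of compound wells and 100% = 30 µM serotonin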
Target sequence (P35363 whole entry, looked up): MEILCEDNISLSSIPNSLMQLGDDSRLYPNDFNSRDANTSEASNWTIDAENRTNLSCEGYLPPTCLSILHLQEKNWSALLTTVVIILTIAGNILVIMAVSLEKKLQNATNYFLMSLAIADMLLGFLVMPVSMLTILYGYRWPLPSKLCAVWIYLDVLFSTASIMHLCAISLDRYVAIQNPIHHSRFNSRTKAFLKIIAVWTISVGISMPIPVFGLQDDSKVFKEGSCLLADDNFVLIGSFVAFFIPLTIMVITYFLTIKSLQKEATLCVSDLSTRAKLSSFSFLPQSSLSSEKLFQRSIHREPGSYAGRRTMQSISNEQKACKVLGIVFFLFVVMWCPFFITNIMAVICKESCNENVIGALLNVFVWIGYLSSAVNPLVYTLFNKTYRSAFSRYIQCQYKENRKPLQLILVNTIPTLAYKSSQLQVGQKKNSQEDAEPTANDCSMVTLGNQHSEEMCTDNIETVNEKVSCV
TAAR1 antagonist: human TAAR1 antagonists, primary screen, Fluo-8 calcium fluorescence, CHO RD-HGA16 cells; Trace amine-associated receptor 1 (Homo sapiens), Q96RJ0; inhibition, % at 3 µM; antagonist; AID 624466, 2012; hit rate 1.5% among 360,000;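 active = inhibition above a per-plate cutoff, the mean inhibition of test compounds on that plate plus 3 SD, cut at about 49% in these data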;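 also: 0% = DMSO plus EC80 beta-PEA response and 100% = DMSO alone without agonist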
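Test system – hTAAR1-expressing CHO RD-HGA16 cells, Gα16-coupled · Also added – β-PEA at EC80 concentration, post-compound challenge · Compound – 3 µM, single point · Incubation – dye loading 75 min at 37 °C, then 30 min room temperature · Measured by – Fluo-8 intracellular calcium dye fluorescence, real-time kinetic reads · Benchmarks – vehicle and agonist controls · Replicates – singlicate, one well per test compound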
Active calls of the source: *; / = no result shown. Shown are actives, neighbours in structure and some others; about 3.9% of the full set was active somewhere.

SMILES	M1 PAM	CHRM1 agonist	CHRM1 antagonist	TAAR1 agonist	m5-HT2A agonist	TAAR1 antagonist
COc1ccccc1C(CNc1ncnc2sc(C)c(C)c12)N(C)C (stereo unspecified)	-34	-11	92*	4	-4	-21
CN(C)CC/C=C1\c2cc(Cl)ccc2Sc2cc(F)c(F)cc21	-27	-5	100*	17	-13	5
COc1ccc(S(=O)(=O)N2CCOCC2)cc1NC(=O)C1CCN(S(=O)(=O)c2ccc(Cl)cc2)CC1	5	-5	0	-1	12	9
C[C@@H]1CN([C@H](C)CO)C(=O)c2cc(Br)cnc2O[C@H]1CN(C)C(=O)Cc1ccccc1	-2	0	-2	0	2	16
COc1cc2[nH]c(=O)n(CCC(=O)N3CC=C(c4ccccc4)CC3)c(=O)c2cc1OC	-2	-2	16	-1	-3	5
O=C(CN1CCN(c2ccc([N+](=O)[O-])cc2)CC1)c1ccccc1	-26	-8	40*	2	-4	1
Cc1nn(-c2ccccc2)c(Cl)c1CN(C(=O)CCl)c1ccc(Cl)cc1	-18	-9	27	-2	-3	60*
Cc1ccc(S(=O)(=O)N2CCN(C(=O)COC(=O)CCOc3ccccc3)CC2)c(C)c1	9	1	-7	6	0	-1
O=C(NN=Cc1ccccc1OC(F)F)c1ccc(NS(=O)(=O)c2cccs2)cc1	-2	-8	-4	4	-1	11
COc1ccccc1C(CNC(=O)c1cccc(S(=O)(=O)N2CCCc3ccccc32)c1)N(C)C (stereo unspecified)	-31	-9	101*	10	-11	-16
COC(=O)c1cccnc1-n1c(=O)c2cccnc2n(Cc2ccc([N+](=O)[O-])cc2)c1=O	4	18*	-9	2	-2	-13
COc1ccc(CC(=O)NNC(=S)NCC2CC2)cc1OC	6	0	-4	3	0	-2
COc1ccc(CN2CCN(c3ncnc4scc(-c5ccc(F)cc5)c34)CC2)cc1	4	8	2	-1	-4	-10
Cc1ccccc1OCC(=O)Nc1ccc2c(c1)C(=O)N(CCC(=O)O)C2=O	26*	8	-17	1	0	-24
OC(CNC1CCCc2ccccc21)COc1c(Cl)cccc1Cl (stereo unspecified)	12	0	-5	69*	-4	10
CC(=O)C1=C(C)N(Cc2ccc(F)cc2)C(=S)NC1c1ccc(Cl)cc1 (stereo unspecified)	/	/	/	-1	/	26
CCCCn1nnnc1C(c1ccccc1OC(F)(F)F)N1CCN(C/C=C/c2ccccc2)CC1 (stereo unspecified)	-25	-8	16	-1	-4	3
COc1ccc(Cl)cc1NC(=S)NC1CCCC1	1	-9	-16	0	-4	3
C=CCn1c(C)cc(C2=NNC(=NCc3ccccc3)SC2)c1C	-13	-8	21	2	-5	-14
O=C(NC(=S)Nc1ccc(-c2ccccc2)cc1)c1ccccc1	10	-3	-21	2	-3	-16
O=C(COC(=O)c1c2c(nc3ccccc13)CCN(Cc1ccccc1)C2)Nc1c(F)cccc1F	-13	-2	36*	13	9	39
Cn1cc(CCOCc2ccccn2)c2ccccc21	/	/	/	1	/	-22
Cc1nc2ccccc2cc1OCc1ccc(Cl)cc1	-12	-2	22*	23	-6	15
CC(C)c1c(O)ccc2c1CC[C@H]1C(C)(C)CCC[C@]21C	-2	-2	-21	6	45*	-3
CC1Cc2ccccc2N1S(=O)(=O)c1cccc(C(=O)NCc2ccco2)c1 (stereo unspecified)	6	-3	-13	-1	-7	-2
SMILES	M1 PAM	CHRM1 agonist	CHRM1 antagonist	TAAR1 agonist	m5-HT2A agonist	TAAR1 antagonist
CCc1c(O)nc(SCC(=O)Nc2ccccc2)n(-c2ccccc2C)c1=O	29*	6	-28	12	5	-20
O=C(NNC(=O)c1ccc(S(=O)(=O)N2CCOCC2)cc1)c1ccccc1	9	-2	-11	5	-2	-4
O=C(OCCN1CCCCC1)C1(c2ccccc2)CCCC1	-38	-15	100*	6	-4	12
CCN1CCN(S(=O)(=O)c2cc(OC)ccc2OC)CC1	-5	-4	10	5	-2	1
O=C(Cn1c(=S)[nH]c2ccccc2c1=O)NCCc1ccccc1	8	-1	-11	38*	0	-16
OC(CNCCc1ccc(C(F)(F)F)cc1)COC(c1ccccc1)c1ccccc1 (stereo unspecified)	-25	-3	76*	35	-5	35
COc1ccc(OC2CCN(S(=O)(=O)c3ccccc3)CC2)cc1	5	-5	-3	3	-1	-7
COc1ccccc1NC(=O)CCC(=O)OCc1ccc(Cl)cc1	4	-8	-2	0	0	-6
Cc1cc(N2CCCCC2)nc(N2CCCCC2)n1	-14	28*	15	10	3	-11
COCc1[nH]nc2c1C(c1ccc3c(c1)OCO3)N(c1ccc(OC)cc1)C2=O (stereo unspecified)	/	/	/	1	/	-23
CCN=C1SC(C(=O)Nc2ccc(OC)cc2)CC(=O)N1CC (stereo unspecified)	-20	-1	32*	24	0	55*
COc1cccc(N2CCN(c3ccc4nnc(CCC(=O)Nc5ncccc5C)n4n3)CC2)c1	-15	-4	38*	4	1	10
O=C(C1CC(c2ccc(F)cc2)=NO1)N1CCCCC1 (stereo unspecified)	-2	-3	3	9	-2	-7
Cc1ccc(OCC(=O)Nc2cccc(S(=O)(=O)N3CCCCC3)c2)c([N+](=O)[O-])n1	8	-4	-10	5	0	-17
COc1cc(CNC(=O)c2cc(-c3cc(F)ccc3OCC3CCCO3)n[nH]2)cc(OC)c1 (stereo unspecified)	-17	-4	16	5	-4	53*
CCN(CC)c1ccc2cc(-c3nnc(-c4ccccc4)o3)c(=O)oc2c1	-20	108*	15*	34	-4	40
O=C(Cn1cnc2nc3n(c2c1=O)CCC3)NCc1ccccc1	6	-4	-13	17	3	-18
